Measured values pooled from the literature.
Compare with care: the assays were run in different laboratories.
KCNA1: Potassium voltage-gated channel subfamily A member 1 (KCNA1, Homo sapiens, UniProt Q09470)

O=C(Cn1cc(C=CC(=O)c2ccc(F)cc2)nn1)Nc1nc(-c2ccccc2)cs1
inhibition (Collagenase 3 (MMP13, Homo sapiens, UniProt P45452); enzyme activity, inhibitor; 0.5 µM): 35.8%

CNCCCC12CCC(c3ccccc31)c1ccccc12
inhibition (KCNA1; ion current, inhibitor, patch clamp; 3 µM): 2.68%

CC[C@H](C)[C@H](NC(=O)[C@H](CCC(N)=O)NC(=O)[C@H](CCCNC(=N)N)NC(=O)[C@H](CO)NC(=O)[C@H](Cc1c[nH]cn1)NC(=O)[C@@H]1CCCN1C(=O)[C@H](C)NC(=O)[C@H](CO)NC(=O)[C@H](CC(C)C)NC(=O)CNC(=O)[C@@H]1CCCN1C(=O)[C@H](CCC(N)=O)NC(=O)[C@H](CCC(N)=O)NC(=O)[C@H](CCCNC(=N)N)NC(=O)[C@H](CO)NC(=O)CNC(=O)[C@H](CO)NC(=O)[C@H](CO)NC(=O)[C@H](CCC(=O)O)NC(=O)[C@@H]1CCCN1C(=O)[C@@H]1CCCN1C(=O)[C@@H]1CCCN1C(=O)[C@H](CO)NC(=O)[C@H](CC(C)C)NC(=O)[C@H](CO)NC(=O)[C@@H](NC(=O)CN)[C@@H](C)O)C(=O)N1CCC[C@H]1C(=O)N[C@@H](C)C(=O)N1CCC[C@H]1C(=O)N[C@@H](CCC(N)=O)C(=O)NCC(=O)N[C@@H](C)C(=O)N[C@H](C(=O)N[C@@H](CC(C)C)C(=O)N[C@H](C(=O)N[C@@H](CCC(N)=O)C(=O)N[C@@H](CCCNC(=N)N)C(=O)N[C@@H](CCC(=O)O)C(=O)N[C@@H](CCCCN)C(=O)N[C@@H](CC(=O)O)C(=O)N[C@@H](CC(C)C)C(=O)N1CCC[C@H]1C(=O)N[C@@H](CC(N)=O)C(=O)N[C@@H](Cc1ccc(O)cc1)C(=O)N[C@@H](CC(N)=O)C(=O)N[C@@H](Cc1c[nH]c2ccccc12)C(=O)N[C@@H](CC(N)=O)C(=O)N[C@@H](CO)C(=O)N[C@@H](Cc1ccccc1)C(=O)NCC(=O)N[C@@H](CC(C)C)C(=O)N[C@@H](CCCNC(=N)N)C(=O)N[C@@H](Cc1ccccc1)C(N)=O)C(C)C)C(C)C
Emax (KiSS-1 receptor (KISS1R, Homo sapiens, UniProt Q969F8, Y302A); inositol phosphate, agonist; HEK293): 94.9%

COc1cc(-c2cncc3c2CN(C)Cc2cc(N4CCNCC4)ccc2-3)cc(OC)c1OC
remaining activity (Serine/threonine-protein kinase N2 (PKN2, Homo sapiens, UniProt Q16513); enzyme activity, inhibitor; 1 µM): 112%

CNc1ncc2c(/C=C/C(=O)N3CCC(OC)CC3)nn(Cc3cccc(C(F)(F)F)c3)c2n1
remaining activity (Serine/threonine-protein kinase 38-like (STK38L, Homo sapiens, UniProt Q9Y2H1); enzyme activity, inhibitor, radiometric; 1 µM): 90%

C=CC(=O)N1CCC(COCC(=O)N2CCN(c3nc(-c4cnc(N)nc4C(F)F)nc(N4CCOC[C@@H]4C)n3)CC2)CC1
remaining binding (Dual specificity protein kinase CLK2 (CLK2, Homo sapiens, UniProt P49760); binding, competition with immobilised ligand; 1 µM): 79%

Nc1c(Br)cc(Br)cc1CN[C@H]1CC[C@H](O)CC1
inhibition (KCNA1; ion current, inhibitor, patch clamp; 30 µM): 16.8%

Cc1cc([C@@H](C)Nc2ccccc2C(=O)O)c2nc(N3CCC(F)(F)CC3)c(C#N)c(=O)n2c1
remaining binding (RAF proto-oncogene serine/threonine-protein kinase (RAF1, Homo sapiens, UniProt P04049); binding, competition with immobilised ligand; 10 µM): 90%

CCCN1C[C@H](CSC)C[C@@H]2c3cccc4[nH]cc(c34)C[C@H]21
inhibition (KCNA1; ion current, inhibitor, patch clamp; 30 µM): 34.8%

CC(=O)c1c(C)c2cnc(Nc3ccc(N4CCNCC4)cn3)nc2n(C2CCCC2)c1=O
activity vs control (Cyclin-dependent kinase 3 (CDK3, Homo sapiens, UniProt Q00526); enzyme activity, inhibitor, ADP detection; 1 µM): 90%
